Source: PubChem BioAssay (Johns Hopkins Ion Channel Center)
RGS4 pot = RGS4 potentiation or activation | 310,000 tested, 0.92% active | HEK293 M3R/inducible RGS4, carbachol calcium flux Fluo4; stronger effect = lower value | B-score at 10 µM | AID 463111;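 active means B-score of the integrated calcium signal more than 4 SD below the library mean, with starting fluorescence not abnormally high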;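 further: negative B-score means reduced calcium response which marks RGS4 activation or potentiation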
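System – HEK293 FlpIn-TREx cells, stable M3R, doxycycline-inducible RGS4 · Reagent – ECmax carbachol challenge · Times – compound preincubation 20 min at room temperature before agonist · Technique – Fluo4 fluorescence kinetic imaging of calcium · Measure – B score of integrated Fluo4 ratio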
MrgX1 agonist = human MrgX1 receptor agonism, primary screen | MrgX1-HEK293 cells, Fluo-4 calcium fluorescence, agonist mode; stronger effect = higher value | Q96LB2 | AID 588627 | B-score at 10 µM | 310,000 tested, 0.44% active;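 active means calcium response B-score plate-corrected fluorescence ratio at least 3 library SD, with starting fluorescence B-score inside 5 SD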
Target sequence (Q96LB2 whole entry, looked up): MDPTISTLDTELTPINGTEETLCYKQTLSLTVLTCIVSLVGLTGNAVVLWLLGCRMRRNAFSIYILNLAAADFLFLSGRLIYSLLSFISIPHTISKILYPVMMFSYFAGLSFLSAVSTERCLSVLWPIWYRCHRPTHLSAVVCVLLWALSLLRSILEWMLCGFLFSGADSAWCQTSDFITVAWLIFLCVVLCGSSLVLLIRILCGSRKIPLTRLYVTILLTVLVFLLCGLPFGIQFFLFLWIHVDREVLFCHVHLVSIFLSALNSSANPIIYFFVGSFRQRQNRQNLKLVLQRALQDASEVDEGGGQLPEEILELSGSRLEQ
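Test system: Stable human MrgX1 HEK293 cell line | Schedule: Overnight plating before 1 h dye loading | Read-out basis: Baseline-normalised fluorescence change ratio, B-scored | Detection: Kinetic calcium dye fluorescence, Fluo-4 NW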
RGS4 block = inhibitors of human RGS4 | AID 463165 | B-score at 10 µM | HEK293 M3R/RGS4 inducible, Fluo-4 calcium flux; stronger effect = higher value; triggered by carbachol at its EC20 | P49798 | 310,000 tested, 0.45% active;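 active means B-score, a plate-corrected calcium signal, over three deviations above library mean, with baseline fluorescence within five deviations of library mean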;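 further: RGS4 expression induced by doxycycline in cells with stable M3 receptor; B-score is computed from the integrated fluorescence ratio over baseline after carbachol; higher B-score means a larger calcium signal and so more RGS4 inhibition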
Target sequence (P49798 whole entry, looked up): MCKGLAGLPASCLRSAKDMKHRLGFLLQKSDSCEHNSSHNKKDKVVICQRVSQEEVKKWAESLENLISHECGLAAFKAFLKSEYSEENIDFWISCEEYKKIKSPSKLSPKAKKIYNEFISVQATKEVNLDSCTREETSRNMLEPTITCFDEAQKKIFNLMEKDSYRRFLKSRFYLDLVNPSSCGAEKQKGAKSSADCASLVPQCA
MrgX1 antag = antagonists of human MrgX1 receptor. MRGX1-HEK293 calcium flux, Fluo-4, BAM8-22 antagonism; stronger effect = lower value. B-score at 10 µM. 310,000 tested, 1.3% active. AID 588676;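 active means calcium-response B-score plate-corrected more than 3 library SD below zero, starting fluorescence within 5 deviations, no agonist response on first addition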;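 further: peak minus trough fluorescence over baseline after final BAM8-22 challenge near maximal dose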
MrgX1 allo act = human MrgX1 positive allosteric modulation, primary screen; Q96LB2; MrgX1-HEK293, Fluo-4 calcium flux, FDSS; stronger effect = higher value; B-score at 10 µM; 310,000 tested, 0.63% active;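 active means plate-corrected calcium response at least 3 library SD above typical, normal starting fluorescence, not activating the receptor alone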;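 further: compound read alongside a low EC10 to EC30 dose of BAM8-22 agonist; peak minus trough fluorescence over baseline measured at the second addition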
Hits are given with their value; i = inactive; nt = no result shown. Shown are actives, neighbours in structure and some others; about 3.5% of the full set was active somewhere.

SMILES	RGS4 pot	MrgX1 agonist	RGS4 block	MrgX1 antag	MrgX1 allo act
Nc1ncnc2c1ncn2[C@@H]1O[C@H](CO)[C@@H](O)[C@H]1O	i	26.5	i	i	i
Cc1ccc2c(cnn2C(=O)CCC(=O)NCc2cccc(Cl)c2)c1	i	i	i	i	i
COc1cc(N(C)C)c([N+](=O)[O-])cc1C(=O)NC(C)CNc1ccc([N+](=O)[O-])cc1Cl (stereo not drawn)	i	i	i	-6.1	i
CCC1(c2ccccc2)NC(=O)N(CC(=O)Nc2cc(S(=O)(=O)N3CCCCC3)ccc2OC(C)C)C1=O (stereo not drawn)	i	i	i	i	i
COc1ccc2[nH]c3c(NCCCOC(C)C)ncnc3c2c1	-7.42	i	i	i	i
CCc1nnc(NC(=O)CCC(=O)NC2CCCC2)s1	i	i	i	i	i
Nc1ccc(-c2ccc(C(=O)O)s2)cn1	i	i	i	i	i
CCc1ccc(C(C(=O)NCc2ccc(OC)cc2)N(CCOC)C(=O)Cc2cccs2)cc1 (stereo not drawn)	i	i	i	i	i
CCC(NC(C)C)C(O)c1ccc(O)c(O)c1 (stereo not drawn)	i	26.5	i	i	i
CN1CCN(C(=O)CCN2C(=O)c3ccccc3S2(=O)=O)CC1	i	i	i	-7.4	i
Cn1/c(=N\NC(=O)c2ccccc2Cl)sc2ccccc21	i	31	i	i	i
COC(=O)c1cccc(C(=O)N2CCC(CO)(CCc3ccccc3)CC2)c1	i	i	i	i	i
COC(=O)C1=C(C)N(C)C(C)=C(C(=O)OC)C1c1ccncc1	i	i	i	i	i
CN1CCN(CC#CCC(O)(c2ccccc2)C2CCCC2)CC1 (stereo not drawn)	-7.5	i	i	i	i
COc1ccc(C2=NOC(Cn3nc(C(=O)NCC4CC4)cc3-c3ccccc3)C2)cc1 (stereo not drawn)	i	i	i	i	7.9
O=C(CCCO)N/N=C/c1ccccc1[N+](=O)[O-]	i	i	i	i	i
COCCn1c(C)cc(C(=O)COC(=O)CNC(=O)c2ccccc2)c1C	i	i	i	-5	i
CCOc1c(C=C(C#N)C#N)c2ccccc2n1CC	i	i	i	-5.39	i
C=CCNC(=S)NNC(=O)c1ccc([N+](=O)[O-])cc1	i	i	i	-7.9	i
COC(=O)c1ccc(COC(=O)C2CCN(S(=O)(=O)c3ccc(C)c(C)c3)CC2)o1	i	i	i	i	i
CSc1ccc(/C=C2\C(=N)N3N=C(CC(=O)N4CCOCC4)SC3=NC2=O)cc1	i	i	i	i	11
CN1c2ccccc2C(C)(C)C12CC(c1ccc(S(=O)(=O)N3CCCCC3)cc1)=NO2 (stereo not drawn)	i	i	i	i	i
CCN1CCCC1CNC(=O)c1ccc(Sc2ccccc2Cl)c([N+](=O)[O-])c1 (stereo not drawn)	-7.1	i	i	i	i
O=C(N/N=C/c1ccc(N2CCOCC2)cc1)c1ccccc1OCCOc1ccccc1	-7.1	i	i	i	i
Cc1ccc(S(=O)(=O)CCc2nc3ccccc3[nH]2)cc1	i	i	i	i	i
SMILES	RGS4 pot	MrgX1 agonist	RGS4 block	MrgX1 antag	MrgX1 allo act
CCCCCc1cc(=O)oc2c(C(CCN3CCCC3)c3cc(OC)c(OC)c(OC)c3)c(OC)cc(OC)c12 (stereo not drawn)	i	i	i	-5.3	i
CCOC(=O)C1CCCN(C(=O)c2ccc([N+](=O)[O-])c(C)c2)C1 (stereo not drawn)	i	i	i	i	i
CC1CCc2c(sc(NC(=O)/C=C/c3cccs3)c2C(=O)O)C1 (stereo not drawn)	i	i	i	i	i
CN(C)c1ccc(/C=C2\C(=N)N3N=C(CC(=O)N4CCCCC4)SC3=NC2=O)cc1	i	55	i	i	i
CN1/C(=C/c2cccc[n+]2C)Sc2ccccc21	-7.5	i	i	i	i
Cc1cc(NC(C)c2ccccc2)n2ncc(-c3ccccc3)c2n1 (stereo not drawn)	-7.03	i	i	i	i
CC(O)(C#CCN1CCCCC1)c1ccccc1 (stereo not drawn)	i	i	i	i	i
CC1=CC(=C(C#N)c2nc3ccccc3s2)C=C(C)N1Cc1ccco1	-7.6	i	i	i	i
CC1CC(C)CN(C(=O)CSc2nc(Cc3cccs3)nc3ccccc23)C1 (stereo not drawn)	-7.1	i	i	i	i
O=S(=O)(Nc1cccc(S(=O)(=O)N2CCOCC2)c1)c1cccs1	i	i	i	i	i
Cc1nccn1CCCNCc1c(C(=O)N2CCCCCCC2)nc2ccc(Cl)cn12	i	i	i	i	i
CC(C)n1nc(C(=O)Nc2ccccc2N2CCOCC2)c2ccccc2c1=O	i	i	i	i	i
Cc1nn(-c2ccccc2)nc1CNC(=O)c1ncoc1-c1ccccc1	-7.4	i	i	i	i
CC(=O)N1CCC(C(=O)NC2CCCc3c2cnn3-c2cc(F)cc(F)c2)CC1 (stereo not drawn)	i	i	i	i	i
Cc1ccccc1NC(=O)NC1(C(=O)N2CCN(C)CC2)CCCCC1	i	i	i	i	i
COc1ccc(-c2nc(CS(=O)CC(=O)N3CCN(C)CC3)c(C)o2)cc1 (stereo not drawn)	i	i	i	i	i
Cc1ccc(NC(=O)C2CCN(S(C)(=O)=O)CC2)cc1Cl	i	i	i	i	i
CCN(CC)CCCCCCCCOC(=O)c1cc(OC)c(OC)c(OC)c1	nt	i	nt	i	i
O=C(CSc1ccc(Cl)cc1)Nc1cc(-c2nc3ncccc3o2)ccc1Cl	i	i	i	i	i
CC1CCN(C(=O)CSc2ccc(-c3ccccc3)nn2)CC1	i	i	i	i	i
Cc1ccc2c(c1)N(C(=O)CCC(=O)NCCCN1CCC(Cc3ccccc3)CC1)CCO2	i	i	i	i	i
Nc1c(C(=O)N/N=C/c2cccnc2)oc2nc(-c3ccccc3)cc(-c3ccco3)c12	-8.9	i	i	-6.2	i
ClCc1ncc(-c2ccc(Cl)cc2)o1	i	i	i	i	i
CCn1c(N2CCN(Cc3ccc([N+](=O)[O-])cc3)CC2)nc2ccccc21	i	i	i	i	i
Cc1cccc(-n2c(C)cc(C=C3C(=O)c4ccccc4C3=O)c2C)c1	-10	i	i	i	i
SMILES	RGS4 pot	MrgX1 agonist	RGS4 block	MrgX1 antag	MrgX1 allo act
CC(=O)NC(Cc1cccc(C)c1)C(=O)NC1CCN(c2ncccc2[N+](=O)[O-])CC1 (stereo not drawn)	i	i	i	-4.7	i
CCOc1ccc(CCNC(=O)c2ccc(CS(=O)Cc3cccc(Cl)c3)o2)cc1 (stereo not drawn)	-9.4	i	i	i	i
CCCOc1ccc(-c2c(C(=O)N/N=C(\C)c3cccs3)nnn2-c2nonc2N)cc1	i	i	i	i	i
Cc1ccc(NC(=O)c2cccs2)cc1NC(=O)c1cccnc1	i	i	i	i	i
C[C@@]12C(=O)N(c3ccc(F)cc3)C(=O)N1[C@@H]1c3ccccc3OC[C@@H]1[C@H]2c1ccccc1	i	i	i	i	i
O=C(NCC1CCCO1)c1cc2c([nH]c3ccccc32)c(-c2cccc(Cl)c2)n1 (stereo not drawn)	-9.2	i	i	i	i
Cc1ccc(Cl)c(OCC(=O)Nc2cccnc2)c1	i	i	i	i	i
CSc1cccc(NC(=O)CCCNC(=O)c2ccc(Cl)cc2)c1	i	i	i	i	i
